From ChEMBL document CHEMBL1147968, “Novel lbeta-methylcarbapenems having cyclic sulfonamide moieties: synthesis and evaluation of in vitro antibacterial activity” (2007)
Values after ≈ are worked out from the molar mass of the structure shown.

Key:
Assay type in all cases: functional
Staphylococcus aureus = test: Antibacterial activity against Staphylococcus aureus 1218 after 18 to 24 hrs by agar dilution method
Method in brief: (§1)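 MICs were determined by agar dilution on test agar. An overnight tryptosoy broth culture was diluted in the same broth to about 10⁶ cells/mL and spotted with an inoculating device onto agar containing serial twofold dilutions of compound. Plates were incubated at 37 °C for 18–20 h, and the MIC was the lowest concentration with no visible growth.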

Staphylococcus = test: Antibacterial activity against coagulase negative Staphylococcus after 18 to 24 hrs by agar dilution method
Method in brief: (§2)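 Agar dilution on test agar holding serial twofold dilutions of compound. Overnight tryptosoy broth cultures were diluted in the same broth to about 10⁶ cells/mL and spotted with an inoculating device. Plates were incubated at 37 °C for 18–20 h.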

Enterococcus faecalis = test: Antibacterial activity against Enterococcus faecalis 2347 after 18 to 24 hrs by agar dilution method; method in brief: as §1
Streptococcus pyogenes = test: Antibacterial activity against Streptococcus pyogenes 9889 after 18 to 24 hrs by agar dilution method; method in brief: as §2
Streptococcus agalactiae = test: Antibacterial activity against Streptococcus agalactiae 32 after 18 to 24 hrs by agar dilution method; method in brief: as §1
Streptococcus pneumoniae = test: Antibacterial activity against Streptococcus pneumoniae 0025 after 18 to 24 hrs by agar dilution method; method in brief: as §1
Haemophilus influenzae = test: Antibacterial activity against Haemophilus influenzae 1210 after 18 to 24 hrs by agar dilution method; method in brief: as §1
Escherichia coli = test: Antibacterial activity against Escherichia coli 04 after 18 to 24 hrs by agar dilution method; method in brief: as §1
Klebsiella pneumoniae = test: Antibacterial activity against Klebsiella pneumoniae 523 after 18 to 24 hrs by agar dilution method; method in brief: as §1
Citrobacter freundii = test: Antibacterial activity against Citrobacter freundii 323 after 18 to 24 hrs by agar dilution method; method in brief: as §1
Enterobacter cloacae = test: Antibacterial activity against Enterobacter cloacae 34 after 18 to 24 hrs by agar dilution method; method in brief: as §1
Serratia marcescens = test: Antibacterial activity against Serratia marcescens 3349 after 18 to 24 hrs by agar dilution method; method in brief: as §1
Acinetobacter baumannii = test: Antibacterial activity against Acinetobacter baumannii 2289 after 18 to 24 hrs by agar dilution method; method in brief: as §1
Pseudomonas aeruginosa = test: Antibacterial activity against Pseudomonas aeruginosa 5455 after 18 to 24 hrs by agar dilution method; method in brief: as §1

Row | MIC (Staphylococcus aureus) [µg/mL] | MIC (Staphylococcus) [µg/mL] | MIC (Enterococcus faecalis) [µg/mL] | MIC (Streptococcus pyogenes) [µg/mL] | MIC (Streptococcus agalactiae) [µg/mL] | MIC (Streptococcus pneumoniae) [µg/mL] | MIC (Haemophilus influenzae) [µg/mL] | MIC (Escherichia coli) [µg/mL] | MIC (Klebsiella pneumoniae) [µg/mL] | MIC (Citrobacter freundii) [µg/mL] | MIC (Enterobacter cloacae) [µg/mL] | MIC (Serratia marcescens) [µg/mL] | MIC (Acinetobacter baumannii) [µg/mL] | MIC (Pseudomonas aeruginosa) [µg/mL] | SMILES
1 | 6.25 (≈ 13.6 µM) | 0.098 (≈ 0.213 µM) | 6.25 (≈ 13.6 µM) | 0.01 (≈ 0.0217 µM) | 0.01 (≈ 0.0217 µM) | 0.02 (≈ 0.0434 µM) | 6.25 (≈ 13.6 µM) | 0.049 (≈ 0.106 µM) | 0.049 (≈ 0.106 µM) | 0.049 (≈ 0.106 µM) | 0.049 (≈ 0.106 µM) | 0.198 (≈ 0.43 µM) | 6.25 (≈ 13.6 µM) | 1.56 (≈ 3.39 µM) | C[C@@H](O)C1C(=O)N2C(C(=O)O)=C(S[C@@H]3CN[C@H](CN4CCCNS4(=O)=O)C3)[C@H](C)C12 (stereo partly drawn)
2 | 25 (≈ 52.7 µM) | 0.198 (≈ 0.417 µM) | 6.25 (≈ 13.2 µM) | 0.02 (≈ 0.0421 µM) | 0.04 (≈ 0.0843 µM) | 0.04 (≈ 0.0843 µM) | 12.5 (≈ 26.3 µM) | 0.098 (≈ 0.206 µM) | 0.198 (≈ 0.417 µM) | 0.098 (≈ 0.206 µM) | 0.098 (≈ 0.206 µM) | 0.098 (≈ 0.206 µM) | 25 (≈ 52.7 µM) | 12.5 (≈ 26.3 µM) | CCN1CCN(C[C@@H]2C[C@H](SC3=C(C(=O)O)N4C(=O)C([C@@H](C)O)C4[C@H]3C)CN2)S1(=O)=O (stereo partly drawn)
